According to ChEMBL document CHEMBL4052722, “Virtual screening, synthesis and biological evaluation of DNA intercalating antiviral agents” (Bioorg Med Chem Lett, 2017):

Columns and labels:
[1] = Cytotoxicity against African green monkey CV1 cells assessed as cell viability at 0.1 to 100 uM preincubated for 4 hrs measured after 24 hrs by MTT assay relative to control; format: cell-based, CV-1; conditions: chlorocebus aethiops, read-out: Activity
Summary of the method: (§1)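 CV-1 cells were exposed to test samples at 0.1, 10 and 100 μM. Viability was read by MTT assay.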

[2] = Cytotoxicity against African green monkey CV1 cells assessed as reduction in cell viability preincubated for 4 hrs measured after 24 hrs by MTT assay relative to control; format: cell-based, CV-1; conditions: chlorocebus aethiops; summary of the method: as §1
Bos taurus = species: Bos taurus; assay: Displacement of ethidium bromide from calf thymus DNA by fluorescence binding assay
[3] = test system: Vesicular stomatitis virus; assay: Antiviral activity against Vesicular stomatitis virus at 0.2 to 620 uM after 24 hrs post infection relative to control; format: functional

Row | SMILES | viability at 24 h, up to 100 µM [1] | CC50 at 24 h [2] | log Ka (Bos taurus) | Activity [3]
1 | CCCCN(CCO)CCN1C(=O)c2cccc3cccc(c23)C1=O | 70% | > 100 µM |  | 
2 | CC(O)N(C)CCn1c2ccccc2c2nc3ccccc3nc21 (stereo not given) | 78% | 100 µM |  | 
3 | CCN(CCO)CCN1C(=O)c2cccc3cccc(c23)C1=O | 79% | 100 µM |  | 
4 | O=C(Cn1c2ccccc2c2nc3ccccc3nc21)OCCN1CCCCC1 | 102% | > 100 µM | 5.39 | 50%
5 | CN(C)CCCOC(=O)Cn1c2ccccc2c2nc3ccccc3nc21 | 87% | 100 µM | 5.28 | 100%
6 | COC(=O)CN(C)CCCN1C(=O)c2cccc3cccc(c23)C1=O | 90% | > 100 µM |  | 
7 | c1ccc2nc3c(nc2c1)c1ccccc1n3CCNCCN1CCCCC1 | 113% | > 100 µM | 6.85 | 52%
8 | Cc1ccc2c(c1)c1nc3ccccc3nc1n2CCN1CCN(C)CC1 | 87% | 100 µM |  | 
9 | CN(C)CCNC(=O)Cn1c2ccccc2c2nc3ccccc3nc21 | 94% | > 100 µM | 5.38 | 82%
10 | CCN(CC)CCNC(=O)Cn1c2ccccc2c2nc3ccccc3nc21 | 100% | > 100 µM | 5.03 | 75%
11 | CCCCN(C)CCn1c2ccccc2c2nc3ccccc3nc21 | 92% | > 100 µM | 5.93 | 75%
12 | O=C(CN1CCCC1)NN1C(=O)c2cccc3cccc(c23)C1=O | 99% | > 100 µM | 5.41 | 
13 | CCN(CC)CCCNC(=O)Cn1c2ccccc2c2nc3ccccc3nc21 | 88% | 100 µM | 4.93 | 85%
14 | CN1CCN(CC(=O)NN2C(=O)c3cccc4cccc(c34)C2=O)CC1 | 84% | 100 µM | 5.43 | 
15 | CN(C)CCOC(=O)CCCn1c2ccccc2c2nc3ccccc3nc21 | 94% | 100 µM | 5.56 | 75%
16 | COC(=O)CN1CCN(CCN2C(=O)c3cccc4cccc(c34)C2=O)CC1 | 78% | > 100 µM |  | 
17 | O=C(CCCn1c2ccccc2c2nc3ccccc3nc21)OCCN1CCOCC1 | 102% | > 100 µM | 5.7 | 80%
18 | O=C(CCCn1c2ccccc2c2nc3ccccc3nc21)NCCN1CCCCC1 | 93% | 100 µM | 4.98 | 
19 | O=C(CCCn1c2ccccc2c2nc3ccccc3nc21)NCCN1CCOCC1 | 95% | > 100 µM | 4.91 | 
20 | O=C(CN1CCCCCC1)NN1C(=O)c2cccc3cccc(c23)C1=O | 97% | > 100 µM | 5.53 | 
21 | CC1CCN(CC(=O)NN2C(=O)c3cccc4cccc(c34)C2=O)CC1 | 104% | > 100 µM | 5.73 | 
22 | O=C(CN1CCCCC1)N/N=C1\C(=O)Nc2ccccc21 |  |  | 5.64 | 100%
23 | CN1CCN(CCCCn2c3ccccc3c3nc4ccccc4nc32)CC1 |  |  | 6.04 | 10%
24 | O=C(CN1CCCCC1)N/N=C1/C(=O)Nc2ccc3ccccc3c21 |  |  | 6.21 | 10%

Row | SMILES | viability at 24 h, up to 100 µM [1] | CC50 at 24 h [2] | log Ka (Bos taurus) | Activity [3]
25 | CN(CCO)CCN1C(=O)c2cccc3cccc(c23)C1=O | 88% | > 100 µM |  | 
26 | CN1CCN(CCn2c3ccc4ccccc4c3c3nc4ccccc4nc32)CC1 |  |  | 6.58 | 17%
27 | CCN(CC)CCCCn1c2ccccc2c2nc3ccccc3nc21 |  |  | 6.22 | 10%
28 | c1ccc2nc3c(nc2c1)c1ccccc1n3CCCCN1CCCCC1 |  |  | 5.93 | 11%
29 | O=C(CCCn1c2ccccc2c2nc3ccccc3nc21)NCCCN1CCOCC1 | 85% | > 100 µM | 5.11 | 
30 | CCCN(CCC)CCCn1c2ccccc2c2nc3ccccc3nc21 |  |  | 6.13 | 41%
31 | CC1CCCCN1CCn1c2ccc3ccccc3c2c2nc3ccccc3nc21 (stereo not given) |  |  | 6.83 | 20%
32 | CCN(CC)CCCOC(=O)Cn1c2ccccc2c2nc3ccccc3nc21 |  |  | 5.17 | 0%
33 | CN(C)CCNC(=O)CCCn1c2ccccc2c2nc3ccccc3nc21 | 93% | 100 µM | 5.01 | 
34 | CN(C)CCn1c2ccccc2c2nc3ccccc3nc21 | 62% | 10 µM | 5.93 | 75%
35 | c1ccc2nc3c(nc2c1)c1ccccc1n3CCN1CCCCCC1 |  |  | 6.16 | 90%
36 | O=C(CN1CCCC1)N/N=C1/C(=O)Nc2ccc3ccccc3c21 |  |  | 6.44 | 10%
37 | CN(C)CCCNC(=O)CCCCCN1C(=O)c2cccc3cccc(c23)C1=O |  |  | 6.1 | 100%
38 | CCN(CC)CCCC(C)N1C(=O)c2cccc3cccc(c23)C1=O (stereo not given) | 86% | 50 µM | 5.5 | 
39 | CCCN(CCC)CCn1c2ccccc2c2nc3ccccc3nc21 |  |  | 6.09 | 90%
40 | OCCNCCn1c2ccc3ccccc3c2c2nc3ccccc3nc21 |  |  | 6.8 | 20%
41 | CN(C)CCCCCn1c2ccccc2c2nc3ccccc3nc21 |  |  | 5.66 | 68%
42 | CC1CCN(CCCn2c3ccccc3c3nc4ccccc4nc32)CC1 |  |  | 6.07 | 74%
43 | c1ccc2nc3c(nc2c1)c1ccccc1n3CCCCN1CCOCC1 |  |  | 5.94 | 35%
44 | CCN(CC)CCN1C(=O)/C(=N\NC(=O)CN2CCN(C)CC2)c2ccccc21 |  |  | 5.99 | 0%
45 | c1ccc2nc3c(nc2c1)c1ccccc1n3CCCCCN1CCOCC1 |  |  | 5.73 | 77%
46 | CCN(CC)CCN1C(=O)/C(=N\NC(=O)CCN2CCN(C)CC2)c2ccccc21 |  |  | 6.15 | 100%
47 | O=C(CCN1C(=O)c2cccc3cccc(c23)C1=O)NCCN1CCOCC1 |  |  | 5.78 | 5%
48 | CCN(CC)CC(=O)N/N=C1/C(=O)Nc2ccc3ccccc3c21 |  |  | 6.3 | 30%

Row | SMILES | viability at 24 h, up to 100 µM [1] | CC50 at 24 h [2] | log Ka (Bos taurus) | Activity [3]
49 | CCN(CC)CCNCCn1c2ccccc2c2nc3ccccc3nc21 | 99% | > 100 µM | 6.82 | 73%
50 | CN1CCN(CCN2C(=O)c3cccc4cccc(c34)C2=O)CC1 | 65% | 100 µM |  | 
51 | CCN(CC)CCN1C(=O)/C(=N\NC(=O)CN2CCOCC2)c2ccccc21 |  |  | 6.21 | 8%
52 | CN1CCN(CC(=O)N/N=C2\C(=O)Nc3ccccc32)CC1 |  |  | 5.43 | 80%
53 | CCN(CC)CCN1C(=O)/C(=N\NC(=O)CCN2CCCCC2)c2ccccc21 |  |  | 5.39 | 100%
54 | O=C(CCCN1C(=O)c2cccc3cccc(c23)C1=O)NCCCN1CCOCC1 |  |  | 5.07 | 30%
55 | c1ccc2nc3c(nc2c1)c1ccccc1n3CCCN1CCCCC1 |  |  | 6.04 | 28%
56 | CN(C)CCCNC(=O)CCCn1c2ccccc2c2nc3ccccc3nc21 | 96% | > 100 µM | 5.09 | 
57 | CCN(CC)CCNC(=O)CCCn1c2ccccc2c2nc3ccccc3nc21 | 88% | 100 µM | 5.25 | 
58 | CC1CCN(CCCCn2c3ccccc3c3nc4ccccc4nc32)CC1 |  |  | 5.8 | 20%
59 | CC1CCN(CCn2c3ccc4ccccc4c3c3nc4ccccc4nc32)CC1 |  |  | 6.83 | 30%
60 | CN(C)CCNCCn1c2ccccc2c2nc3ccccc3nc21 | 99% | > 100 µM | 6.83 | 42%
61 | CN(C)CCCCn1c2ccccc2c2nc3ccccc3nc21 |  |  | 5.61 | 30%
62 | OCCNCCCCn1c2ccccc2c2nc3ccccc3nc21 |  |  | 5.96 | 32%
63 | O=C(CN1CCOCC1)N/N=C1/C(=O)Nc2ccc3ccccc3c21 |  |  | 6.76 | 15%
64 | c1ccc2c(c1)ccc1c2c2nc3ccccc3nc2n1CCN1CCOCC1 |  |  | 6.94 | 10%
65 | O=C(Cn1c2ccccc2c2nc3ccccc3nc21)NCCN1CCCCC1 |  |  | 5.15 | 80%
66 | CN1CCN(CCn2c3ccccc3c3nc4ccccc4nc32)CC1 | 82% | 50 µM | 5.87 | 85%
67 | O=C(CCCn1c2ccccc2c2nc3ccccc3nc21)OCCCN1CCOCC1 |  |  | 5.35 | 100%
68 | O=C(Cn1c2ccccc2c2nc3ccccc3nc21)NCCCN1CCOCC1 | 102% | > 100 µM | 5.32 | 60%
69 | O=C(Cn1c2ccccc2c2nc3ccccc3nc21)OCCN1CCOCC1 |  |  | 5.18 | 45%
70 | O=C(Cn1c2ccccc2c2nc3ccccc3nc21)NCCN1CCOCC1 | 109% | > 100 µM | 5.13 | 50%
71 | CCN(CC)CCn1c2ccc(OC)cc2c2nc3ccccc3nc21 | 60% | 100 µM |  | 
72 | CN(C)CCCOC(=O)CCCn1c2ccccc2c2nc3ccccc3nc21 |  |  | 5.32 | 100%
